Experimental data reported in PMC7126824 (European Journal of Medicinal Chemistry, 2011).
Like-named read-outs stand apart in the source and are kept apart here.

Tests used:
[1] = test system: CEM (human lymphocyte) cells; test: Cytostatic activity: inhibition of tumor cell proliferation; type: cell-based; details: read-out: IC50 (50% inhibitory concentration)
Method in brief: (§1)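 Exponentially growing tumour cells were seeded in 96-well plates with a range of test-compound concentrations: CEM lymphocytes at 75,000 cells/well for 3 days, HeLa cervix carcinoma cells at 20,000 cells/well for 4 days. Viable cells were counted with a Coulter counter. The 50% value is the concentration inhibiting tumour cell proliferation by 50%.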

[2] = test system: MDCK, HEL, CrFK, HeLa and CEM cells; test: Cytostatic activity over the cell culture panel of Table 4; type: cell-based; details: read-out: IC50, range over the cell cultures
[3] = test system: HeLa (human cervix carcinoma) cells; test: Cytostatic activity: inhibition of tumor cell proliferation; type: cell-based; details: read-out: IC50 (50% inhibitory concentration)
Method in brief: as §1

[4] = test system: HEL (human lung fibroblast) cells; test: Cytostatic activity: inhibition of cell proliferation; type: cell-based; details: read-out: IC50 (50% inhibitory concentration)
HCMV AD-169 strain = test: Antiviral assay: inhibition of virus-induced cytopathicity in HEL cell cultures; type: cell-based, human cytomegalovirus; details: Human betaherpesvirus 5, AD169, HEL, read-out: EC50 against HCMV AD-169 strain
HCMV Davis strain = test: as above; type: cell-based, human cytomegalovirus; details: Human betaherpesvirus 5, HEL, read-out: EC50 against HCMV Davis strain

S=C(NN=Cc1ccc(Cl)s1)Nc1ccccc1 [Compound 2, 5-Chlorothiophene-2-carboxaldehyde-N(4)phenyl thiosemicarbazone]
IC50 ([1]; Homo sapiens, CCRF-CEM): 10 µM
IC50 [2]: 7.1 to 57.8 µM
IC50 [3]: 7.1 µM
IC50 [4]: 10.4 µM

N.N.[Cl][Pt][Cl] [cisplatinum, reference compound]
IC50 ([1]; CEM cells): 2.2 µM

Nc1nc(O)c2ncn(COC(CO)CO)c2n1 [ganciclovir]
EC50 (HCMV AD-169 strain): 5 µM
EC50 (HCMV Davis strain): 3.4 µM
